Measured values as given in PubChem BioAssay AID602302 (The Scripps Research Institute Molecular Screening Center, 2012).
The source made the active and inactive calls.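 How the source made its calls: active means inhibition of diacylglycerol lipase beta of at least 50% in a gel probe-labeling test; inactive means inhibition under 50%.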

The compounds below were run against Diacylglycerol lipase-beta (Mus musculus) (UniProt Q91WC9) (assay: mouse DAGLb inhibition, probe-labelling competition – biochemical, in-gel fluorescence, HEK293T membranes, overexpressed mouse DAGLb, set 1, late-stage follow-up (AID 602302)). Conditions: HEK293T membrane overexpressing mouse DAGLb, gel ABPP fluorescence; at 0.1 µM; hits give high values.
Chain of Diacylglycerol lipase-beta (Mus musculus) (Q91WC9 whole entry, looked up): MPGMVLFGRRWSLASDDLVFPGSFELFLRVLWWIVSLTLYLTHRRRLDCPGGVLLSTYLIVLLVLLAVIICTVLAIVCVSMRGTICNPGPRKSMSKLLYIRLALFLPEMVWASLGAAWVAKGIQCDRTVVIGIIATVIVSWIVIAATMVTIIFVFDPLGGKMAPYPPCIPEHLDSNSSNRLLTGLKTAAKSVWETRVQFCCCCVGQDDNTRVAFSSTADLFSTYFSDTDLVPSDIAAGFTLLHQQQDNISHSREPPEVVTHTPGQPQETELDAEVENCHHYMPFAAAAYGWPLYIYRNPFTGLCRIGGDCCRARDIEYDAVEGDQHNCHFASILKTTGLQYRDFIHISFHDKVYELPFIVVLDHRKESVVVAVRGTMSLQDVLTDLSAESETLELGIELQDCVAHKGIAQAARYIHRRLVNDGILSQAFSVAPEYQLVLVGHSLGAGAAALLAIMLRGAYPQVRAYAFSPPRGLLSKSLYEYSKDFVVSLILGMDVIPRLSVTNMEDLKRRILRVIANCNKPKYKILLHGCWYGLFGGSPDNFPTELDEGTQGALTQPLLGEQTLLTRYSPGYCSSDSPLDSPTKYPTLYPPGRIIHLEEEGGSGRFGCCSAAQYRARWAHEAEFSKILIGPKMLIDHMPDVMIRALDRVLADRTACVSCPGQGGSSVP
Outline: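 assay system = membrane proteome of transiently transfected HEK293T cells, overexpressed mouse DAGLb | quantity = proteome 0.3 mg/mL | buffer or medium = Dulbecco's PBS (DPBS) | also added = fluorescent probe HT-01 at 1 µM final | doses = single compound dose of 100 nM (0.1 µM) final | timing = 30 min compound plus 30 min probe, 37 °C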

Q: O=C(c1ccc(-c2cn(C(=O)N3CCCCC3Cc3ccccc3)nn2)cc1)N1CCCCC1 (stereo not given) was tested. Which inhibition did it give?
A: Its inhibition is 41% (inactive).

Q: With O=C(N1CCCCC1Cc1ccccc1)n1cc(-c2cccc(-c3ccccc3)c2)nn1 (stereo not given) as the compound, how does the inhibition read?
A: Its inhibition is 27% (inactive).

Q: For O=C(N1CCCCC1Cc1ccccc1)n1cc(-c2ccc(-c3ccc4c(c3)OCO4)cc2)nn1 (stereo not given), which inhibition is on record?
A: The inhibition was 18% (inactive).

Q: Which inhibition does the source give for O=C(N1CCCCC1Cc1ccccc1)n1cc(-c2ccc(-c3ccccc3C(F)(F)F)cc2)nn1 (stereo not given) here?
A: The inhibition was 59%.

Q: For O=C(N1CCCCC1Cc1ccccc1)n1cc(-c2ccc(-c3cccc(C(F)(F)F)c3)cc2)nn1 (stereo not given), which inhibition is on record?
A: The inhibition was 44% (inactive).

Q: How did the inhibition turn out when Cc1ccccc1-c1ccc(-c2cn(C(=O)N3CCCCC3Cc3ccccc3)nn2)cc1 (stereo not given) was run?
A: Its inhibition is 63%.

Q: O=C(N(CCc1ccccc1)Cc1ccco1)n1cc(-c2ccc(OC(F)(F)F)cc2)nn1 was tested. Which inhibition did it give?
A: The inhibition was 71%.

Q: With O=C(N1CCCCC1Cc1ccccc1)n1cc(-c2ccccc2-c2ccccc2)nn1 (stereo not given) as the compound, how does the inhibition read?
A: The inhibition was 18% (inactive).

Q: For O=C(N1CCCCC1Cc1ccccc1)n1cc(-c2ccc(-c3ccccc3Cl)cc2)nn1 (stereo not given), which inhibition is on record?
A: Its inhibition is 66%.

Q: With O=C(N1CCCCC1Cc1ccccc1)n1cc(-c2cc(F)cc(F)c2)nn1 (stereo not given) as the compound, how does the inhibition read?
A: The inhibition was 55%.

Q: For O=C(c1ccc(-c2ccc(-c3cn(C(=O)N4CCCCC4Cc4ccccc4)nn3)cc2)cc1)N1CCCCC1 (stereo not given), which inhibition is on record?
A: The inhibition was 10% (inactive).

Q: O=C(N1CCCCC1Cc1ccccc1)n1cc(-c2ccc(Br)cc2)nn1 (stereo not given) was tested. Which inhibition did it give?
A: Its inhibition is 68%.

Q: O=C(N1CCCCC1Cc1ccccc1)n1cc(-c2ccc(-c3ccccc3)cc2)nn1 (stereo not given) was tested. Which inhibition did it give?
A: The inhibition was 61%.

Q: With O=C(N1CCCCC1Cc1ccccc1)n1ncc(C(O)(c2ccccc2)c2ccccc2)n1 (stereo not given) as the compound, how does the inhibition read?
A: The inhibition was 9% (inactive).

Q: How did the inhibition turn out when O=C(N1CCCCC1Cc1ccccc1)n1cc(-c2ccc(-c3cccc(CO)c3)cc2)nn1 (stereo not given) was run?
A: The inhibition was 11% (inactive).

Q: With CC(C)CN(CCc1ccccc1)C(=O)n1cc(-c2ccc(OC(F)(F)F)cc2)nn1 as the compound, how does the inhibition read?
A: Its inhibition is 70%.

Q: Which inhibition does the source give for CC(C)(C)OC(=O)NCCCCCN(CCc1ccccc1)C(=O)n1cc(-c2ccc(OC(F)(F)F)cc2)nn1 here?
A: The inhibition was 73%.

Q: O=C(N1CCCCC1Cc1ccccc1)n1cc(-c2ccc(-c3ccc(OC(F)(F)F)cc3)cc2)nn1 (stereo not given) was tested. Which inhibition did it give?
A: The inhibition was 38% (inactive).

Q: How did the inhibition turn out when O=C(N1CCCCC1Cc1ccccc1)n1cc(-c2ccc(-c3ccoc3)cc2)nn1 (stereo not given) was run?
A: Its inhibition is 52%.

Q: How did the inhibition turn out when O=C(N1CCCCC1Cc1ccccc1)n1cc(-c2ccc(OC(F)(F)F)cc2)nn1 (stereo not given) was run?
A: The inhibition was 52%.

Q: For O=C(N1CCCCC1Cc1ccccc1)n1cc(-c2ccc(-c3ccc(C(F)(F)F)cc3)cc2)nn1 (stereo not given), which inhibition is on record?
A: The inhibition was 31% (inactive).

Q: How did the inhibition turn out when O=C(N1CCCCC1Cc1ccccc1)n1cc(-c2ccc(-c3ccccc3CO)cc2)nn1 (stereo not given) was run?
A: The inhibition was 67%.

Q: For O=C(N1CCCCC1Cc1ccccc1)n1ncc(-c2ccc(OC(F)(F)F)cc2)n1 (stereo not given), which inhibition is on record?
A: The inhibition was 0% (inactive).

Q: How did the inhibition turn out when COc1ccccc1-c1ccc(-c2cn(C(=O)N3CCCCC3Cc3ccccc3)nn2)cc1 (stereo not given) was run?
A: The inhibition was 55%.

Q: For O=C(N1CCCCC1Cc1ccccc1)n1cc(-c2ccc(-c3ccccc3OC(F)(F)F)cc2)nn1 (stereo not given), which inhibition is on record?
A: Its inhibition is 59%.
